The source of these data is ChEMBL document CHEMBL1128449, “Novel 4'-substituted and 4',4"-disubstituted 3 alpha-(diphenylmethoxy)tropane analogs as potent and selective dopamine uptake inhibitors” (J Med Chem, 1995).

In experiment [1] the target is T1, Muscarinic acetylcholine receptor M1 (Rattus norvegicus, UniProt P08482).
T1 sequence (P08482 whole entry): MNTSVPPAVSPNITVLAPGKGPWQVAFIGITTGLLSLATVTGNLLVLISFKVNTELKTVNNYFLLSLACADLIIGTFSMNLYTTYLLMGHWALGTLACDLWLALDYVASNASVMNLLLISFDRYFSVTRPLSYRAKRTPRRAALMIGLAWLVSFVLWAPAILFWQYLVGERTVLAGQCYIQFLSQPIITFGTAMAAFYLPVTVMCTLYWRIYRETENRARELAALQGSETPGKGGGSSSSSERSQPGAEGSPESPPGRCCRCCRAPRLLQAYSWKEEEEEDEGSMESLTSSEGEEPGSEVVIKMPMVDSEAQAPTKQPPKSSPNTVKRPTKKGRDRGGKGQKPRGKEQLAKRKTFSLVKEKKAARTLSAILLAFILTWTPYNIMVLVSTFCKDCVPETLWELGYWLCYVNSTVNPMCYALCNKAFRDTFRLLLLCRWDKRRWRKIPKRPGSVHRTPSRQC
Description: Affinity for rat M1 acetylcholine receptor using [3H]pirenzepine displacement.

Experiment [2] addresses Norepinephrine transporter (Rattus norvegicus) (UniProt Q9WTR4). The experiment is described as follows: Inhibition of [3H]desmethylimipramine binding at rat norepinephrine transporter; 10 uM. The gist of the method:
(§1)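 Contract-lab radioligand displacement, percent inhibition at 10 μM test compound; 5HTT used [³H]citalopram at 0.7 nM final, NET used [³H]desmethylimipramine at 3.0 nM final.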

The target of experiment [3] is T2, Sodium-dependent dopamine transporter (Rattus norvegicus, UniProt P23977). Description: Inhibition of [3H]dopamine uptake in rat caudate putamen. Type of experiment: functional, tissue-based.
For experiment [4], the target named is Sodium-dependent serotonin transporter (Rattus norvegicus) (UniProt P31652). The experiment is described as follows: Inhibition of [3H]citalopram binding at rat serotonin transporter; 10 uM. The gist of the method:
as §1

Experiment [5] has as its target T2, Sodium-dependent dopamine transporter. Description: Affinity for rat dopamine transporter using [3H]WIN-35428 displacement. In a few lines: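 Rat caudate putamen (male Sprague–Dawley, 200–250 g) homogenised in ice-cold modified Krebs-HEPES, pH 7.4, washed and used fresh (0.5% w/v). Filtration, scintillation counting. Ki from nonlinear least-squares fitting of three independent experiments, F test model selection.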

In experiment [6] the target is T3, Muscarinic acetylcholine receptor M2 (Rattus norvegicus, UniProt P10980).
T3 sequence (P10980 whole entry): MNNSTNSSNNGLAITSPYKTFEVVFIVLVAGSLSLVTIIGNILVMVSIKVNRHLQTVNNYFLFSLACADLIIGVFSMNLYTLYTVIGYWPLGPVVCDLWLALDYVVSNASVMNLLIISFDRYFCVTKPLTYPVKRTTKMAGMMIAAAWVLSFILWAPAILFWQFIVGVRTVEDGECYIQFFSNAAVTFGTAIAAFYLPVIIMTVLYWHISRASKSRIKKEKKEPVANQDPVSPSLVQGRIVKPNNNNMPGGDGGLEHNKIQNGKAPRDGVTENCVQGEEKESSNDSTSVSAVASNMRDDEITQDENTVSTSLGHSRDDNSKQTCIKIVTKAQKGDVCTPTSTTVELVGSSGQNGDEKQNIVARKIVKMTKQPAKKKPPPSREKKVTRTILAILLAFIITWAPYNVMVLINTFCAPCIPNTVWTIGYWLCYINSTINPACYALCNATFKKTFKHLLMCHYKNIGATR
The experiment is described as follows: Affinity for rat M2 acetylcholine receptor using [3H]-AF DX 384 displacement.

The structures appear in SMILES notation. Some results are limits rather than exact numbers.

T2 sequence (P23977 whole entry): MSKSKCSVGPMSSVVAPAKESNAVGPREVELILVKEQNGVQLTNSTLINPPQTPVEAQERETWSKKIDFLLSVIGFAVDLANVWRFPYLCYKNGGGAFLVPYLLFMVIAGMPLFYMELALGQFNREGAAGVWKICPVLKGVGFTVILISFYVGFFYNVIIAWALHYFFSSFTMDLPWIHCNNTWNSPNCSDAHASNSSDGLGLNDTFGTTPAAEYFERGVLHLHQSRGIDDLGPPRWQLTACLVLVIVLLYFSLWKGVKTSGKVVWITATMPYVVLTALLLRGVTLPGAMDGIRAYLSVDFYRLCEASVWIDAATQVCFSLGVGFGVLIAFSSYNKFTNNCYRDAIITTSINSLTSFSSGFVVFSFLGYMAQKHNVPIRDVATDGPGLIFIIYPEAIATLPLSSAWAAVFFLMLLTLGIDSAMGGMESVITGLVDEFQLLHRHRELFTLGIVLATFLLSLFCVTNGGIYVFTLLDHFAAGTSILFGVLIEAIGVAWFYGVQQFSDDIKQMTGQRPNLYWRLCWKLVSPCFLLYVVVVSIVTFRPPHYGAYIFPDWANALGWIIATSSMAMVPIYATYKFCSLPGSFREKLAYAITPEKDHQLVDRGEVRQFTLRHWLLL
Chain of Norepinephrine transporter (Rattus norvegicus) (Q9WTR4 as listed by the source): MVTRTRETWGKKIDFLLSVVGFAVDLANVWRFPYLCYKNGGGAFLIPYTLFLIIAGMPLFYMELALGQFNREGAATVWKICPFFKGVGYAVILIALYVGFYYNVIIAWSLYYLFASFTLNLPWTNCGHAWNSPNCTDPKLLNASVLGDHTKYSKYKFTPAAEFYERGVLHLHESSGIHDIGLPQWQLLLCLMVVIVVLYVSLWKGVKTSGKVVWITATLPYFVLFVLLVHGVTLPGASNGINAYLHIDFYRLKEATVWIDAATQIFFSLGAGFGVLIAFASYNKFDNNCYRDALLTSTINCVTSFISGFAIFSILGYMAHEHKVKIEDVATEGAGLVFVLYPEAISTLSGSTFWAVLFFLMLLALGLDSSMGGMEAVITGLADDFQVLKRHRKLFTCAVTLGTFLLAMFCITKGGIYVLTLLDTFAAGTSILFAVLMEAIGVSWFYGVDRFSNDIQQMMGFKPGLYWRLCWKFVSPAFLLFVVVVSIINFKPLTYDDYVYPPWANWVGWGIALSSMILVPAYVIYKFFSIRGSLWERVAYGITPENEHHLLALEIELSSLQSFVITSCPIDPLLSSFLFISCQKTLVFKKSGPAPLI
Chain of Sodium-dependent serotonin transporter (Rattus norvegicus) (P31652 whole entry): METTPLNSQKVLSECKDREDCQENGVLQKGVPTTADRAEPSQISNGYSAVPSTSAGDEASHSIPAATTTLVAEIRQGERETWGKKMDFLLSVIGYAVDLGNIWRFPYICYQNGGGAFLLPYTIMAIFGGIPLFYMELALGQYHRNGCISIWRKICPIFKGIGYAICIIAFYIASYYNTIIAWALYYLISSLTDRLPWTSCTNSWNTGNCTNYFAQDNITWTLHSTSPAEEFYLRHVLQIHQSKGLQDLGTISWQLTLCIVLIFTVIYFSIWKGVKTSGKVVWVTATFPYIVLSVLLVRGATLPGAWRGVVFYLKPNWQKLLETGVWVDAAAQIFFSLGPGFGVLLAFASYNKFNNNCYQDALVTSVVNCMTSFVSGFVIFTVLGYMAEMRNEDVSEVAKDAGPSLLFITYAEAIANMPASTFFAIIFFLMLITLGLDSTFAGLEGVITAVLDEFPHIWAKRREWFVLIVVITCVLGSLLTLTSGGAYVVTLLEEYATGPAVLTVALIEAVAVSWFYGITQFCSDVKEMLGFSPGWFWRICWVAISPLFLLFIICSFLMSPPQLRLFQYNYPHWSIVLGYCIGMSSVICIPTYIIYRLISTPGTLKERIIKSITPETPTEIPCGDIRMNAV

As for `CN1[C@@H]2CC[C@H]1C[C@@H](OC(c1ccc(Br)cc1)c1ccc(Br)cc1)C2`, the affinity in experiment [1] corresponds to a Ki of 70.8 nM. Further, the values for the inhibition in experiment [2] and in experiment [4] were 41.1% and 41%, respectively. The molecule further yielded an IC50 in experiment [3] of 34 nM.

`CN1C2CCC1CC(OC(c1ccc(F)cc1)c1ccc(F)cc1)C2` (stereo not drawn): the figures for the inhibition in experiment [2] and in experiment [4] were 30% and 62%, respectively.

In the case of `CN1C2CCC1CC(OC(c1ccccc1)c1ccc(Cl)cc1)C2` (stereo in doubt; 7a) [listing 1 of 2 here], the Ki worked out at 30 nM in experiment [5], 3.6 nM in experiment [1] and 36.6 nM in experiment [6]. Also, the concentration for half-maximal inhibition (IC50) in experiment [3] worked out at 115 nM.

Turning to `CN1C2CCC1CC(OC(c1ccccc1)c1ccc(Cl)cc1)C2` (stereo in doubt; 10) [listing 1 of 2 here], the inhibition constant Ki in experiment [1] amounted to 4.1 nM; in experiment [6] it was 87.4 nM. Besides, in experiment [3], inhibition was half-maximal at 3520 nM (IC50).

Turning to `CN1[C@@H]2CC[C@H]1C[C@@H](OC(c1ccccc1)c1ccc(C(C)(C)C)cc1)C2` (stereo partly drawn), the inhibition in experiment [2] worked out at 37.6%; in experiment [4] it was 24.7%. This molecule also gave a 50% inhibitory concentration (IC50) in experiment [3] of 4460 nM.

As for `CN1[C@@H]2CC[C@H]1C[C@@H](OC(c1ccccc1)c1ccc([N+](=O)[O-])cc1)C2` (stereo partly drawn), the inhibition in experiment [2] was determined as 29%; in experiment [4] it was 54%. The molecule further came in with an IC50 in experiment [3] of 219 nM.

`COc1ccc(C(O[C@H]2C[C@H]3CC[C@@H](C2)N3C)c2ccccc2)cc1` (stereo partly drawn) showed a Ki in experiment [5] of 78.4 nM. The inhibition in experiment [2] was determined as 30.9%; in experiment [4], 30.5%. Further, in experiment [3], the IC50 turned out to be 468 nM.

Take `COc1ccc(C(O[C@H]2C[C@H]3CC[C@@H](C2)N3C)c2ccc(OC)cc2)cc1`: the Ki in experiment [5] was 2000 nM. The values for the inhibition in experiment [2] and in experiment [4] were 34% and 31%, respectively. Moreover, the IC50 in experiment [3] is 2880 nM.

`CN1C2CCC1CC(OC(c1ccccc1)c1ccc(Cl)cc1)C2` (stereo in doubt; 7a) [listing 2 of 2 here]: the figures for the inhibition in experiment [2] and in experiment [4] were 32% and 34%, respectively.

Consider `CN1[C@@H]2CC[C@H]1C[C@@H](OC(c1ccccc1)c1ccc(F)cc1)C2` (stereo partly drawn), for which the inhibition in experiment [2] was found to be 37.9%; in experiment [4] it was 35.2%.

`CN1[C@@H]2CC[C@H]1C[C@@H](OC(c1ccccc1)c1ccc(C#N)cc1)C2` (stereo partly drawn): the inhibition in experiment [2] came to 16%; in experiment [4], 40%. This molecule displayed an IC50 in experiment [3] of 222 nM.

As to `CCc1ccc(C(O[C@H]2C[C@H]3CC[C@@H](C2)N3C)c2ccccc2)cc1` (stereo partly drawn), the inhibition in experiment [2] worked out at 32.7%; in experiment [4], 42.7%. In experiment [3], the concentration for half-maximal inhibition (IC50) is 984 nM.

Take `CN1[C@@H]2CC[C@H]1C[C@@H](OC(c1ccccc1)c1ccc(Br)cc1)C2` (stereo partly drawn): the values for the inhibition in experiment [2] and in experiment [4] were 37% and 39%, respectively. The same molecule yielded a half-maximal inhibitory concentration (IC50) in experiment [3] of 29 nM.

As to `Cc1ccc(C(O[C@H]2C[C@H]3CC[C@@H](C2)N3C)c2ccccc2)cc1` (stereo partly drawn), the inhibition was found to be 31.8% in experiment [2] and 35.4% in experiment [4]. Also, it took 512 nM to reach half-maximal inhibition in experiment [3] (IC50).

For `CN1[C@@H]2CC[C@H]1C[C@@H](OC(c1ccccc1)c1ccc(C(F)(F)F)cc1)C2` (stereo partly drawn), the inhibition in experiment [2] came out at 34.6%; in experiment [4], 49.1%. Also, in experiment [3], the IC50 was 2150 nM.

As to `Cc1ccc(C(O[C@H]2C[C@H]3CC[C@@H](C2)N3C)c2ccc(C)cc2)cc1`, the inhibition in experiment [2] came to 35.1%; in experiment [4] it was 35.5%. For the same molecule, the midpoint of inhibition in experiment [3], the IC50, lay at 2540 nM.

Take `CN1C2CCC1CC(OC(c1ccccc1)c1ccc(Cl)cc1)C2` (stereo in doubt; 10) [listing 2 of 2 here]: the inhibition was found to be 27.9% in experiment [2] and 37.2% in experiment [4].

Take `CN1[C@@H]2CC[C@H]1C[C@@H](OC(c1ccccc1)c1ccc(Cl)c(Cl)c1)C2` (stereo partly drawn): the Ki in experiment [5] is 21.1 nM. Further, the results for the inhibition in experiment [2] and in experiment [4] were 56.5% and 66.2%, respectively. This molecule also had a 50% inhibitory concentration (IC50) in experiment [3] of 47 nM.

In the case of `CN1[C@@H]2CC[C@H]1C[C@@H](OC(c1ccc(F)cc1)c1ccc(Cl)c(Cl)c1)C2` (stereo partly drawn), the inhibition is over 57.8% in experiment [2] and 80.3% in experiment [4]. This molecule also gave a half-inhibitory concentration (IC50) in experiment [3] of 24 nM.

Turning to `CN1[C@@H]2CC[C@H]1C[C@@H](OC(c1ccccc1)c1ccc(O)cc1)C2` (stereo partly drawn), the inhibition in experiment [2] came out at 27.3%; in experiment [4] it was 23.3%. Also, it took 677 nM to reach half-maximal inhibition in experiment [3] (IC50).

Regarding `CN1[C@@H]2CC[C@H]1C[C@@H](OC(c1ccc(Cl)cc1)c1ccc(Cl)cc1)C2`, the inhibition in experiment [2] was over 43%; in experiment [4], 54%.
